Among the data in paper PMC10448641 (ACS Omega, 2023) are IC50 values, retold here.

The assay has as its system WISH cells. Description: MTT cytotoxicity assay, WISH normal cells. The note with it: read-out: IC50 ± SD, WISH (Normal cells). The class given is cell-based. The method in brief:
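Cells obtained from the Egyptian National Cancer Institute and grown in RPMI-1640/DMEM with L-glutamine. Seeded at 5 × 10^4 cells/well in triplicate and treated at 0.1, 1, 10 and 100 μg/mL. Viability read by MTT on the second day with absorbance on a microplate reader. IC50 derived against control-group viability, recorded in triplicate, mean ± SD.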
(In general: Tetrazolium dyes change colour on reduction, which living cells bring about.)

For the molecule `COc1cccc2c1C(=O)c1c(O)c3c(c(O)c1C2=O)C[C@@](O)(C(=O)CO)C[C@@H]3O[C@H]1C[C@H](N)[C@H](O)[C@H](C)O1` [Doxorubicin], the IC50 came out at 56.5 ± 2.7 µM.

For orientation: IC50 means the concentration that inhibits the measured activity by half.
